*1 amine or outer side, *2 acyl side, *3 side chain or, on linkers, in order; H or OH if unused. Where a SMILES comes first, the peptide text is derived from it. [ ]: non-standard residue; d: D form. X1 = CN([C@@H](CCN1CCCCC1)C(=O)[*:2])[*:1]; NMeW = CN[C@@H](Cc1c[nH]c2ccccc12)C(=O)O; NMeY = CN[C@@H](Cc1ccc(O)cc1)C(=O)O; NMeLys(Me) = CNCCCC[C@H](NC)C(=O)O; NMeT = CN[C@H](C(=O)O)[C@@H](C)O; NMeL = CN[C@@H](CC(C)C)C(=O)O; dNMeL = CN[C@H](CC(C)C)C(=O)O; NMeK = CN[C@@H](CCCCN)C(=O)O; NMeS = CN[C@@H](CO)C(=O)O
Legend:
[1] = Terminal elimination half life in Wistar-Han rat at 10 mg/kg, po; format: ADME, organism-based; set-up: dose 10 mg/kg, route oral; settings: in vivo, read-out: beta t1/2 (converted)
Outline: (§1)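 Male Wistar-Hannover rats (230–250 g, n = 3), jugular-cannulated, were fasted overnight and dosed by oral gavage. Vehicle depended on compound: SEDDS/water or propylene glycol/sodium phosphate pH 7.4. Blood was collected at 0.083–24 h into K2EDTA and the plasma analyzed by LC-MS/MS. Terminal half-life came from the non-compartmental ln-concentration slope.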

[2] = Tmax in male Wistar-Han rat at 10 mg/kg, po; format: ADME, organism-based; set-up: dose 10 mg/kg, route oral; settings: in vivo
[3] = Cmax in male Wistar-Han rat at 10 mg/kg, po; format: ADME, organism-based; set-up: dose 10 mg/kg, route oral; settings: in vivo
[4] = AUC (0 to infinity) in male Wistar-Han rat at 1 mg/kg, iv; format: ADME, organism-based; set-up: time infinity, dose 1 mg/kg, route intravenous; settings: plasma
[5] = AUC (0 to infinity) in male Wistar-Han rat at 10 mg/kg, po; format: ADME, organism-based; set-up: time infinity, dose 10 mg/kg, route oral; settings: plasma
Outline: (§2)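 Jugular vein-cannulated male Wistar-Hannover rats (230-250 g), n = 3, fasted overnight and fed after the 4 h sample; oral dosing in the i.v. formulations, except the SEDDS formulation used 90% water. Serial blood 0.083–24 h, K2EDTA plasma, LC-MS/MS against standard curve; non-compartmental AUC0-∞ by linear trapezoid rule.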

[6] = Apparent permeability from apical to basolateral side in human Caco2 cells by LC-MS/MS analysis; format: ADME, cell-based; settings: Caco-2
[7] = Intrinsic clearance in rat liver microsomes by LC-MS/MS analysis; format: ADME; settings: read-out: CLH
Outline: (§3)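 Compound at 1 µM with liver microsomes (CYP 0.25 µM) in 0.1 M potassium phosphate, pH 7.4, at 37 °C. Final solvent was 0.975% acetonitrile and 0.025% DMSO. Mix prewarmed 5 min, then started with 1.3 mM NADPH; no-NADPH controls were run. Sampled at 0–60 min into acetonitrile and followed by LC-MS/MS for substrate loss. T1/2 was scaled to CLint by the well-stirred model.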

[8] = Terminal elimination half life in Wistar-Han rat at 1 mg/kg, iv; format: ADME, organism-based; set-up: dose 1 mg/kg, route intravenous; settings: in vivo, read-out: beta t1/2 (converted)
[9] = Intrinsic clearance in human liver microsomes by LC-MS/MS analysis; format: ADME; settings: read-out: CLH; outline: as §3
[10] = Lipophilicity, log D of the compound at pH 7.4 by shake-flask method; format: physicochemical; settings: buffer
[11] = Volume of distribution at steady state in male Wistar-Han rat at 1 mg/kg, iv; format: ADME, organism-based; set-up: dose 1 mg/kg, route intravenous; settings: in vivo, read-out: Vdss
[12] = Plasma clearance in male Wistar-Han rat at 1 mg/kg, iv; format: ADME, organism-based; set-up: dose 1 mg/kg, route intravenous
[13] = Oral bioavailability in male Wistar-Han rat at 10 mg/kg; format: ADME, organism-based; settings: in vivo
Outline: (§4)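 Male Wistar-Hannover rats (230-250 g, cannulated; n = 3) fasted overnight, fed after the 4 h sample, and dosed orally in the i.v. formulations or 10% SEDDS:90% water. Serial blood sampled 0.083–24 h into K2EDTA. Plasma measured by LC-MS/MS against a standard curve. Cmax and Tmax read from individual profiles; F = oral AUC0-∞ relative to i.v. AUC0-∞.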

[14] = Oral bioavailability in male Wistar-Han rat assessed as dose escapes hepatic metabolism; format: ADME, organism-based; settings: in vivo
[15] = AUC (0 to infinity) in male Wistar-Han rat at 5 mg/kg, po; format: ADME, organism-based; set-up: time infinity, dose 5 mg/kg, route oral; settings: plasma; outline: as §2
[16] = Oral bioavailability in male Wistar-Han rat at 5 mg/kg; format: ADME, organism-based; settings: in vivo; outline: as §4
[17] = Cmax in male Wistar-Han rat at 5 mg/kg, po; format: ADME, organism-based; set-up: dose 5 mg/kg, route oral; settings: in vivo
Outline: (§5)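 Jugular vein-cannulated male Wistar-Hannover rats (230-250 g), n = 3, fasted overnight and fed after the 4 h sample. Single oral dose in compound-specific vehicles (10% SEDDS:90% water, or propylene glycol with 20 mM sodium phosphate pH 7.4). Serial blood at 0.083–24 h into K2EDTA. Plasma protein-precipitated with internal standard and analysed by LC-MS/MS. Cmax read directly from individual concentration–time curves.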

[18] = Terminal elimination half life in Wistar-Han rat at 5 mg/kg, po; format: ADME, organism-based; set-up: dose 5 mg/kg, route oral; settings: in vivo, read-out: beta t1/2 (converted); outline: as §1
[19] = Oral bioavailability in male Wistar-Han rat assessed as fraction of absorbed dose; format: ADME, organism-based; settings: in vivo, read-out: Fabs
[20] = AUC (0 to infinity) in male Wistar-Han rat at 0.4 mg/kg, iv; format: ADME, organism-based; set-up: time infinity, dose 0.4 mg/kg, route intravenous; settings: plasma
Outline: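 Jugular vein-cannulated male Wistar-Hannover rats (230-250 g), n = 3, fed ad libitum; 30 s tail-vein injection in 10% SEDDS:90% sterile dextrose, 1:1 propylene glycol:20 mM sodium phosphate (pH 7.4), or 10% propylene glycol:90% 20 mM sodium phosphate (pH 7.4). Blood via cannula to 24 h, K2EDTA plasma, LC-MS/MS against standard curve; non-compartmental AUC0-∞ by linear trapezoid rule.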

[21] = Oral bioavailability in male Wistar-Han rat at 2.9 mg/kg; format: ADME, organism-based; settings: in vivo; outline: as §4
[22] = Cmax in male Wistar-Han rat at 2.9 mg/kg, po; format: ADME, organism-based; set-up: dose 2.9 mg/kg, route oral; settings: in vivo; outline: as §5
[23] = Volume of distribution at steady state in male Wistar-Han rat at 0.4 mg/kg, iv; format: ADME, organism-based; set-up: dose 0.4 mg/kg, route intravenous; settings: in vivo, read-out: Vdss
Outline: (§6)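 Jugular vein-cannulated male Wistar-Hannover rats (230-250 g; n = 3) given a 30 s tail-vein bolus in SEDDS/dextrose or propylene glycol/20 mM sodium phosphate (pH 7.4) vehicles. Blood sampled 0.03–24 h via cannula into K2EDTA. Plasma proteins precipitated, LC-MS/MS. Non-compartmental: CLp = dose/AUC0-∞ (linear trapezoid); Vdss; T1/2 = 0.693/terminal log-linear slope.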

[24] = Terminal elimination half life in Wistar-Han rat at 2.9 mg/kg, po; format: ADME, organism-based; set-up: dose 2.9 mg/kg, route oral; settings: in vivo, read-out: beta t1/2 (converted); outline: as §1
[25] = Plasma clearance in male Wistar-Han rat at 0.4 mg/kg, iv; format: ADME, organism-based; set-up: dose 0.4 mg/kg, route intravenous; outline: as §6
[26] = AUC (0 to infinity) in male Wistar-Han rat at 2.9 mg/kg, po; format: ADME, organism-based; set-up: time infinity, dose 2.9 mg/kg, route oral; settings: plasma; outline: as §2
[27] = Terminal elimination half life in Wistar-Han rat at 0.4 mg/kg, iv; format: ADME, organism-based; set-up: dose 0.4 mg/kg, route intravenous; settings: in vivo, read-out: beta t1/2 (converted)
Outline: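 Jugular vein-cannulated male Wistar-Hannover rats (230–250 g, n = 3) received a tail-vein bolus over 30 s. Vehicle depended on compound: SEDDS/dextrose or propylene glycol/20 mM sodium phosphate pH 7.4. Blood was drawn at 0.03–24 h into K2EDTA and the plasma analyzed by LC-MS/MS. Non-compartmental analysis gave T1/2 = 0.693/|terminal ln-slope|.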

CC(C)C[C@@H]1NC(=O)[C@H](Cc2ccc(O)cc2)N(C)C(=O)[C@H]2CCCN2C(=O)[C@H](CC(C)C)NC(=O)[C@H](CCCCN)N(C)C(=O)[C@@H](CC(C)C)N(C)C1=O (cyclo(L[dNMeL][NMeK]L[dP][NMeY]))
half-life [1]: 1.56 h | Tmax [2]: 1.56 h | Cmax [3]: 18.3 ng/mL | AUC(0-inf) [4]: 1640 ng·h/mL | AUC(0-inf) [5]: 18.1 ng·h/mL | Papp A→B [6]: 0.09 ×10⁻⁶ cm/s | CLint scaled [7]: < 9 mL/min/kg | half-life [8]: 1.01 h | CLint scaled [9]: < 8 mL/min/kg | logD [10]: 0.678 | Vd [11]: 0.93 L/kg | clearance [12]: 10.4 mL/min/kg | bioavailability [13]: 0.09%

CC(C)C[C@@H]1NC(=O)[C@H](Cc2ccc(O)cc2)N(C)C(=O)[C@H]2CCCN2C(=O)[C@H](CC(C)C)NC(=O)[C@H](CC(C)C)N(C)C(=O)[C@@H](CC(C)C)N(C)C1=O (cyclo(L[dNMeL][NMeL]L[dP][NMeY]))
CLint scaled [9]: 120 mL/min/kg

CNCCCC[C@H]1C(=O)N[C@@H](CC(C)C)C(=O)N2CCC[C@@H]2C(=O)N(C)[C@@H](Cc2ccc(O)cc2)C(=O)N[C@@H](CC(C)C)C(=O)N(C)[C@H](CC(C)C)C(=O)N1C (cyclo(L[dNMeL][NMeLys(Me)]L[dP][NMeY]))
CLint scaled [9]: 9 mL/min/kg | logD [10]: 0.723

CC(C)C[C@@H]1NC(=O)[C@H](Cc2ccc(O)cc2)N(C)C(=O)[C@H]2CCCN2C(=O)[C@H](CC(C)C)NC(=O)[C@H](CO)N(C)C(=O)[C@@H](CC(C)C)N(C)C1=O (cyclo(L[dNMeL][NMeS]L[dP][NMeY]))
AUC(0-inf) [4]: 282 ng·h/mL | Fh [14]: 14% | AUC(0-inf) [15]: 42.3 ng·h/mL | Papp A→B [6]: 3.3 ×10⁻⁶ cm/s | CLint scaled [7]: 96 mL/min/kg | half-life [8]: 1.46 h | bioavailability [16]: 2.03% | Cmax [17]: 9.86 ng/mL | half-life [18]: 2.82 h | Fa [19]: 14.5% | CLint scaled [9]: 80 mL/min/kg | logD [10]: 2.61 | Vd [11]: 4.3 L/kg | clearance [12]: 60.4 mL/min/kg

CC(C)C[C@@H]1NC(=O)[C@H](Cc2ccc(O)cc2)N(C)C(=O)[C@H]2CCCN2C(=O)[C@H](CC(C)C)NC(=O)[C@H]([C@@H](C)O)N(C)C(=O)[C@@H](CC(C)C)N(C)C1=O (cyclo(L[dNMeL][NMeT]L[dP][NMeY]))
AUC(0-inf) [20]: 109 ng·h/mL | bioavailability [21]: 23.8% | Cmax [22]: 105 ng/mL | Vd [23]: 3.8 L/kg | CLint scaled [7]: 44 mL/min/kg | half-life [24]: 0.92 h | clearance [25]: 63.6 mL/min/kg | CLint scaled [9]: 89 mL/min/kg | logD [10]: 3.17 | AUC(0-inf) [26]: 201 ng·h/mL | half-life [27]: 1.03 h

CC(C)C[C@@H]1NC(=O)[C@H](Cc2ccc(O)cc2)N(C)C(=O)[C@H]2CCCN2C(=O)[C@H](CC(C)C)NC(=O)[C@H](Cc2c[nH]c3ccccc23)N(C)C(=O)[C@@H](CC(C)C)N(C)C1=O (cyclo(L[dNMeL][NMeW]L[dP][NMeY]))
CLint scaled [9]: 56 mL/min/kg | logD [10]: 4.07

CC(C)C[C@@H]1NC(=O)[C@H](Cc2ccc(O)cc2)N(C)C(=O)[C@H]2CCCN2C(=O)[C@H](CC(C)C)NC(=O)[C@H](Cc2ccc(O)cc2)N(C)C(=O)[C@@H](CC(C)C)N(C)C1=O (cyclo(L[dNMeL][NMeY]L[dP][NMeY]))
CLint scaled [9]: 29 mL/min/kg | logD [10]: 3.82

CC(C)C[C@@H]1NC(=O)[C@H](Cc2ccc(O)cc2)N(C)C(=O)[C@H]2CCCN2C(=O)[C@H](CC(C)C)NC(=O)[C@H](CCN2CCCCC2)N(C)C(=O)[C@@H](CC(C)C)N(C)C1=O (cyclo(L[dNMeL][X1]L[dP][NMeY]))
CLint scaled [9]: < 8 mL/min/kg | logD [10]: 2.2
